Measurements: article PMC10622838 (The Journal of Biological Chemistry, 2023)

How the values were obtained:
EoL-1 cells = experiment: cAMP accumulation; assay type: cell-based, human; details: from combined Fig. 5F and Fig. 5H
GPR114 = experiment: CRE-Luc assay, GPR114 overexpressed in HEK293T cells; assay type: cell-based, human
Summary of the method: (§1)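 HEK293T cells plated in DMEM + 10% FBS 24 h before polyethylenimine co-transfection with receptor in pcDNA3.1, rat insulin II promoter CRE-firefly luciferase, and phRLuc-N1 Renilla control. Cells were reseeded at 80,000/well 6 h later, serum-starved 4 h at 36 h, then given synthetic peptide in DMSO for 4 h. Firefly luminescence (Steady-Glo) was normalised to RLuc (3 μM coelenterazine h). Mean ± SD, ≥3 independent experiments.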

GPR64 = experiment: CRE-Luc assay, GPR64 overexpressed in HEK293T cells; assay type: cell-based, human
Summary of the method: as §1

[1] = system: GPR114-A230M (CTF-only, compromised TA); experiment: CRE-luciferase reporter assay, GPR114-A230M; assay type: cell-based, human; details: HEK293T, thrombin 4 h, FLuc/RLuc ratio, Fig. 4C
PAR1-GPR56 fusion / G13 = experiment: G13 GTPγS binding kinetics, PAR1-GPR56 fusion Sf9 membranes; assay type: biochemical, human; details: Fig. S1A

Row | thrombin-dependent CRE-luciferase activation [1] | Substance | target specificity of cAMP stimulation in EoL-1 cells (conclusion) (EoL-1 cells) | activation in CRE-Luc assay (GPR114; GPR114, Fig. 5H, as summarised in Discussion) | CRE-Luc activity (stimulation) (GPR114; TA-compromised (ΔTA) 7TM version of GPR114, Fig. 5H) | CRE-Luc activity (stimulation) (GPR114; full length GPR114, Fig. 5H) | activation in CRE-Luc assay (GPR64; GPR64, Fig. 5H, as summarised in Discussion) | CRE-Luc activity (stimulation) (GPR64; TA-compromised (ΔTA) 7TM version of GPR64, Fig. 5H) | CRE-Luc activity (stimulation) (GPR64; full length GPR64, Fig. 5H) | thrombin-dependent activation of purified G13 (PAR1-GPR56 fusion / G13)
1 |  | TYFAVLM [P7 GPR114-AP] | promiscuously stimulates cAMP accumulation via a yet to be determined GPCR | did not activate GPR114 nor GPR64 | did not stimulate cAMP production in any condition | did not stimulate cAMP production in any condition | did not activate GPR114 nor GPR64 | did not stimulate cAMP production in any condition | did not stimulate cAMP production in any condition | 
2 | not stimulated by thrombin | Thrombin |  |  |  |  |  |  |  | strong thrombin-dependent activation of purified G13
